CAL PDZ FP-1 – inhibitors of human CAL PDZ peptide binding | Q9HD26 | purified CAL PDZ, TMR-peptide fluorescence polarization, 1 h | inhibition, % at 20 µM | 330,000 compounds, 0.02% hits | AID 504414;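 active means highest replicate inhibition of at least 40%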;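 further: plate controls were DMSO neutral control wells for no effect and unlabeled competitor peptide control wells for full effect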
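material = purified tagged CAL PDZ domain construct (CerCALP) | compound dosing = 20 µM, one dose | times = 1 h at RT | measured by = fluorescence polarization from S- and P-plane intensities, G-factor corrected | read-out = inhibition from polarization loss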
DDE Tn6 FP inh – disrupts Tn6 cyclic peptide binding to fibrin D-Dimer-E complex. P02675. Fibrin DD(E) TRITC-Tn6 fluorescence polarization displacement. inhibition, % at 8.3 µM. 370,000 compounds, 0.21% hits;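 active means inhibition above a per-campaign cutoff: mean of compounds within control limits plus 3 SD, cut at about 15% in these data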;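 further: 0% = median of all compound wells on the plate and 100% = blocking peptide control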
Target sequence (P02675 whole entry, looked up): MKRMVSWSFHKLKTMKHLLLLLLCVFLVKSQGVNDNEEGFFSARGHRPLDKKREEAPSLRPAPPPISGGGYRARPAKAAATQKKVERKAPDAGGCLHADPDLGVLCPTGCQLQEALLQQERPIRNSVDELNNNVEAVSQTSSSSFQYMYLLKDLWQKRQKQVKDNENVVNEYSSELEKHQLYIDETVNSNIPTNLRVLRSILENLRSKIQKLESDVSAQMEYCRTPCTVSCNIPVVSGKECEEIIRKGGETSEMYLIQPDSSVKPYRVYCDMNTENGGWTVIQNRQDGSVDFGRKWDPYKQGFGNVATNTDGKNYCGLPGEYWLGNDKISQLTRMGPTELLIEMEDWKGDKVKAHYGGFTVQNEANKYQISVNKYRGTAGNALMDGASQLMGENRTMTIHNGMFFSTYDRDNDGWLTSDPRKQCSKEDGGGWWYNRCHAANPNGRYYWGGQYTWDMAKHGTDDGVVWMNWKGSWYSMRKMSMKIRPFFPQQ
ARNT TACC3 PPI – disrupts binding between human ARNT and TACC3 | Q9Y6A5 | AlphaScreen His-ARNT PAS-B/GST-TACC3 binding, luminescence; TACC3 fragment carries E629A point mutation | inhibition, % at 9.99 µM | 390,000 compounds, 0.66% hits;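 active means mean inhibition of replicates at least 50% and at least half of replicates each reaching 50%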;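 further: 0% = complete ARNT plus TACC3 wells and 100% = ARNT alone without TACC3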
GRK2 aptamer HTS – blocks RNA aptamer binding to human GRK2. inhibition of aptamer binding, % at 10 µM. P25098. AID 488847. 330,000 compounds, 0.59% hits. bead flow cytometry, FAM-aptamer displacement from GRK2;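 active means inhibition of aptamer binding above 40%, roughly 3 SD of noise, on plates passing a quality check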;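 further: median bead fluorescence of bound FAM aptamer so fluorescent compounds give negative values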
CAL PDZ FP-2 – blocks peptide binding to the human CAL PDZ domain; Q9HD26; purified CAL PDZ, TMR-peptide fluorescence polarization, 1 h; inhibition, % at 24.9 µM; 300,000 compounds, 0.92% hits; AID 602252;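 active means mean inhibition of at least 30% with at least half of replicates also reaching 30%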;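 further: 0% = DMSO neutral control and 100% = excess unlabeled competitor peptide PRC23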
DDE Tn7 FP inh – disrupts Tn7 cyclic peptide binding to fibrin D-Dimer-E complex; FP displacement of FITC-Tn7 peptide from fibrin DD(E); 0% = median of compound wells per plate; AID 720508; inhibition, % at 8.3 µM; 370,000 compounds, 0.13% hits; P02675;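 active means inhibition above the mean of compounds falling within the control limits plus 3 SD of them, cut at about 14% in these data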;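 further: 0% = plate median of compound wells and 100% = 10 µM Aha-Tn7 peptide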
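assay system = human clot-derived fibrin DD(E) complex | quantity = Fibrin-DD(E) at 2 µM final | timing = 10 min preincubation, 3 h with tracer, room temperature | signal = fluorescence polarization | measure = percent inhibition | benchmarks = high control wells with 10 µM unlabelled Aha-Tn7 peptide (full inhibition) | replicates = singlicate testing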
ARNT Alpha ctr-1 – interferes with AlphaScreen signal, flagging false ARNT-TACC3 hits; shares compounds with ARNT TACC3 PPI; His-ARNT PASB-GST AlphaScreen artifact counter-screen, luminescence; AC50, µM (titrated, usually from 68 µM), for the others: at the highest dose activity change, negative = signal decrease; 1,200 compounds, 50% hits;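 active means every separate test run was called active for a drop in luminescence, with AC50 within twice the top valid dose, actives reach about 71 µM in these data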
ARNT Alpha ctr-2 – counter-screen for ARNT-TACC3 inhibitors: AlphaScreen artifacts. shares compounds with ARNT TACC3 PPI. Dual-tagged His-ARNT PASB-GST AlphaScreen artifact counter-screen. AC50, µM. 45 compounds, 70% hits. AID 720564;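 active means luminescence drop, with half-maximal potency fitted within twice the sample's top valid dose, cut at about 70 µM in these data; inactive means the rest, including signal moving the wrong way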
The depositor's hits bear a star; i = inactive; · = no result shown; [ ] = remark or other dose. Sampled rows, rich in hits. Any-hit rate of the full collection: about 1.8%.

SMILES	CAL PDZ FP-1	DDE Tn6 FP inh	ARNT TACC3 PPI	GRK2 aptamer HTS	CAL PDZ FP-2	DDE Tn7 FP inh	ARNT Alpha ctr-1	others
Cc1ccc2cccc(S(=O)(=O)N3CCCc4ccccc43)c2n1	-1	2	-5	2	·	0	·
O=C(NCc1cccnc1)Nc1cccc(C(F)(F)F)c1	-2	2	-1	0	-5	8	·
COc1ccc(C(NC(=O)c2cccnc2)c2cc(Cl)c3cccnc3c2O)cc1OC (stereo not drawn)	0	-1	29	0	6	-4	·
COc1ccc(CN(C)C[C@@H]2Oc3ccc(NC(=O)Cn4cnnn4)cc3C(=O)N([C@@H](C)CO)C[C@H]2C)cc1	·	·	54*	·	·	·	-4%[42 µM]
COC(=O)CCC(=O)OC1(C)C(=O)C=C2C=C(C3CC3)N(CCc3c[nH]c4ccccc34)C=C2C1=O (stereo not drawn)	0	-10	7	2	1	3	·
CCOc1ccc(-c2cnc(N)n2C)cc1	-3	-3	54*	0	-3	3	-17%
O=C(Cn1cncn1)N/N=C/c1cc([N+](=O)[O-])ccc1O	-1	-2	64*	1	-2	1	28µM*
O=C(Nc1nc(-c2ccccn2)cs1)c1ccco1	0	-13	59*	5	·	0	26µM*	ARNT Alpha ctr-2=9.8*
C[C@H](CO)N1C[C@H](C)[C@@H](CN(C)C(=O)c2ccccc2F)Oc2ncc(-c3cncnc3)cc2C1=O	·	·	2	·	·	·	·
COC(=O)Cc1cc(=O)n(-c2nc3ccccc3[nH]2)[nH]1	-2	-1	62*	0	·	-9	60µM*	ARNT Alpha ctr-2=38*
CNC[C@@H]1Oc2ncc(-c3cccc(F)c3)cc2C(=O)N([C@@H](C)CO)C[C@@H]1C	·	·	19	·	·	·	·
CN(C)c1ccc2c(O)cc(=O)n(C)c2c1	·	8	18	4	-6	-1	·
CNC(=S)N1CCN(S(=O)(=O)c2ccc3ccccc3c2)CC1	-4	-4	-5	0	1	-4	·
CC1CCCC(C)N1/N=C/c1ccc([N+](=O)[O-])cc1 (stereo not drawn)	·	3	51*	0	-4	-1	24µM*
N#C[C@H]1[C@H](c2ccccc2)[C@H](CO)N1C(=O)c1cccnc1	·	·	-12	·	·	·	·
COc1cccc(CNC(=O)[C@H]2[C@H](CO)[C@H]3Cn4c(ccc(-c5cncnc5)c4=O)[C@H]3N2C)c1	·	·	4	·	·	·	·
CCOc1ccccc1Nc1nc(N)nc(CN(C)C2CCCCC2)n1	·	-1	63*	0	-4	0	-16%
COc1ccc(Nc2cc3n(c(=O)n2)CCc2cc(OC)c(OC)cc2-3)cc1	-1	-6	63*	3	·	-1	-29%
O=C(N[C@H]1CC[C@@H](CCn2cc(-c3ccccn3)nn2)O[C@H]1CO)c1ccccc1	·	·	81*	·	·	·	33µM*
CC1NC(=O)c2ccccc2-n2c1nc1ccc(F)cc1c2=O (stereo not drawn)	·	4	·	·	·	2	·
c1ccc(-n2nnnc2SCc2ccccn2)cc1	-2	2	-9	2	-1	-1	·
Cn1c(=O)n(CCc2ccccc2)c(=O)c2c1nc1n2CCCN1Cc1ccccc1	0	-1	11	0	-4	2	·
CCn1cc([C@@H]2C[C@H]3CN(Cc4cccc(Cl)c4)C(=O)[C@]34CCCN24)c(C)n1	-1	-4	0	3	-2	6	·
Cc1ccc(S(=O)(=O)n2nc(C)c(S(=O)(=O)N3CCOCC3)c2C)cc1	1	-2	-4	0	-3	-3	·
Cn1c(NC(=O)c2cc(-c3ccccc3)on2)nc2ccccc21	·	·	·	·	·	·	-9%[38 µM]
SMILES	CAL PDZ FP-1	DDE Tn6 FP inh	ARNT TACC3 PPI	GRK2 aptamer HTS	CAL PDZ FP-2	DDE Tn7 FP inh	ARNT Alpha ctr-1	others
CC(C)NC(=O)Nc1ccc2c(c1)C(=O)N([C@H](C)CO)C[C@@H](C)[C@@H](CN(C)C(=O)Nc1ccccc1)OCCCC[C@@H](C)O2	·	·	66*	·	·	·	-3%[38 µM]
O=C(Nc1nnc(C2=COCCO2)o1)c1ccc(S(=O)(=O)N2CCCC2)cc1	-1	0	45	4	1	3	·
O=C1NNC(c2ccccc2)=N/C1=C\c1ccccc1	0	1	11	4	-2	-4	·
CCOC(=O)N1CCN(S(=O)(=O)c2ccc(C(=O)Nc3nnc(C4CC4)o3)cc2)CC1	-1	4	61*	1	-1	-2	-42%
Oc1ccc(/C=N/N2CCN(c3ccccn3)CC2)cc1	-2	0	-4	0	-2	4	·
COC(=O)c1cccc(OCC(C)CN2CCC(C(O)(c3ccccc3)c3ccccc3)CC2)c1 (stereo not drawn)	·	0	·	·	·	-3	·
COc1cccc(/C=N/NC(=O)c2ccc3nc[nH]c3c2)c1O	-2	-4	63*	1	-15	5	-20%
Cc1noc(C)c1S(=O)(=O)Nc1ccc2c(c1)C(=O)N([C@@H](C)CO)C[C@@H](C)[C@@H](CN(C)S(=O)(=O)c1cccs1)OCCCC[C@H](C)O2	·	·	-1	·	·	·	·
O=C(Cc1ccc(NC2=NC3CS(=O)(=O)CC3S2)cc1)N1CCN(c2ccc(F)cc2)CC1 (stereo not drawn)	0	8	-5	2	·	4	·
Cc1cc2oc(=O)cc(CN3CCCC3)c2cc1C	·	5	·	·	·	2	·
CC(C)NC(=O)Nc1ccc2c(c1)C(=O)N([C@@H](C)CO)C[C@H](C)[C@@H](CN(C)C)OCCCC[C@H](C)O2	·	·	109*	·	·	·	-1%[42 µM]
COc1ccc(NC(=O)Nc2ccc3c(c2)CC(=O)N([C@@H](C)CO)C[C@@H](C)[C@H](CN(C)Cc2ccc(Oc4ccccc4)cc2)O3)cc1	·	·	58*	·	·	·	20µM*
COc1ccc(C2CC(=O)Oc3c(C(CCN4CCCCC4)c4ccc(N(C)C)cc4)c(OC)cc(OC)c32)cc1 (stereo not drawn)	0	-1	39*	·	-2	-7	17µM*
CCNC(=O)C[C@@H]1CC[C@@H]2[C@@H](COc3ccc(NC(=O)C4CCCCC4)cc3C(=O)N2C)O1	·	·	-18	·	·	·	·
Cc1c(CCC(=O)O)c(=O)oc2c(C)c3occ(-c4ccc(Br)cc4)c3cc12	-8	-9	56*	0	-15	4	52µM*
